Test [1] addresses T1, Adenosine receptor A1 (Homo sapiens, UniProt P30542).
T1 sequence (P30542 whole entry): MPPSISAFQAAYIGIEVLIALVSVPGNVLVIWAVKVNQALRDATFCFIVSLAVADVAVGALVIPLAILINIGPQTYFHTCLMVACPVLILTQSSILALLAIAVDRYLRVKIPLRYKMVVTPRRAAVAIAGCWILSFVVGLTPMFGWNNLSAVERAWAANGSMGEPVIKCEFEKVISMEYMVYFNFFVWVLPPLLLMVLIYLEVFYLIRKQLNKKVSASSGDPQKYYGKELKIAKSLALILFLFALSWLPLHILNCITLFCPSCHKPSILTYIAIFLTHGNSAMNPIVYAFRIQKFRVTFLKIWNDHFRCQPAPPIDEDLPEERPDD
The test is described as follows: Displacement of [3H]DPCPX from human adenosine A1 receptor expressed in CHO cells; range 885-1163. The format is cell-based.

The target of test [2] is T2, Adenosine receptor A2a (Homo sapiens, UniProt P29274). As to the kind of experiment: Displacement of [3H]-SCH- 58261 from human adenosine A2A receptor expressed in CHO cells; range 632-1003. The format is cell-based. The method, boiled down: (§1)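 Membranes from CHO cells stably expressing human A2A receptor, grown in DMEM/F12 without nucleosides, resuspended in 50 mM Tris HCl, 10 mM MgCl2, pH 7.4; 50 μg protein/assay. Competition with [3H]SCH 58261 at 6–8 or more compound concentrations, 60 min at 25 °C; nonspecific binding with 50 μM NECA. Filtration on GF/B filters, scintillation counting; n=3-6.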

Test [3] addresses T3, Adenosine receptor A3 (Homo sapiens, UniProt P0DMS8).
T3 sequence (P0DMS8 whole entry): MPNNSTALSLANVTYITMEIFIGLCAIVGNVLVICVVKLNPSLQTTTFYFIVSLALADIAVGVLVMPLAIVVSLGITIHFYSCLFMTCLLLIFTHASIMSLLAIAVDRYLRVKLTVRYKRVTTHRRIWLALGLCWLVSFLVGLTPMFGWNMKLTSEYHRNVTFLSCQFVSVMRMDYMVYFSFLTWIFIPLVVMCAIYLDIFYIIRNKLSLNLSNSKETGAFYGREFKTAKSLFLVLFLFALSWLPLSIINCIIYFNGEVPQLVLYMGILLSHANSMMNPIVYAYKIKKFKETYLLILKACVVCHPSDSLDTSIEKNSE
As to the kind of experiment: Displacement of [3H]MRE3008-F20 from human adenosine A3 receptor expressed in CHO cells; range 2.13-3.62. The format is cell-based.

Test [4] addresses Adenosine receptors; A1 & A3 (Homo sapiens) (UniProt P30542+P0DMS8). As to the kind of experiment: Ratio of binding affinity of human A1 receptor to that of human A3 receptor. The format is protein assay. In outline: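 Ki ratio from displacement in CHO membranes, 6–8 concentrations, n=3-6, filtration counting. A1: 1 nM [3H]DPCPX, 50 μg protein, 120 min at 25 °C, nonspecific with 10 μM CHA. A3: 1 nM [3H]MRE3008-F20, 50 μg protein, Tris/10 mM MgCl2 pH 7.4, 120 min at 4 °C, nonspecific with 1 μM MRE3008-F20.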

Test [5] concerns the target Adenosine receptors; A2b & A3 (Homo sapiens) (UniProt P29275+P0DMS8). The test is described as follows: Ratio of binding affinity of human A2B receptor to that of human A3 receptor. The format is protein assay. The method, boiled down:
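Ki ratio, n=3-6, 6–8 concentrations. A2B in HEK-293 membranes (20 μg): 40 nM [3H]DPCPX, 50 mM Tris HCl, 10 mM MgCl2, 1 mM EDTA, 0.1 mM benzamidine pH 7.4, 2 IU/mL adenosine deaminase, 60 min at 25 °C, nonspecific with 100 μM NECA. A3 in CHO membranes (50 μg): 1 nM [3H]MRE3008-F20, 120 min at 4 °C.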

Test [6] concerns the target T4, Adenosine receptor A3 (Homo sapiens) (UniProt P0DMS8).
T4 sequence (whole entry): T3 sequence (P0DMS8 whole entry)
Conditions: CHO, 1 uM.

The target of test [7] is T5, Adenosine receptor A2b (Homo sapiens, UniProt P29275).
T5 sequence (P29275 whole entry): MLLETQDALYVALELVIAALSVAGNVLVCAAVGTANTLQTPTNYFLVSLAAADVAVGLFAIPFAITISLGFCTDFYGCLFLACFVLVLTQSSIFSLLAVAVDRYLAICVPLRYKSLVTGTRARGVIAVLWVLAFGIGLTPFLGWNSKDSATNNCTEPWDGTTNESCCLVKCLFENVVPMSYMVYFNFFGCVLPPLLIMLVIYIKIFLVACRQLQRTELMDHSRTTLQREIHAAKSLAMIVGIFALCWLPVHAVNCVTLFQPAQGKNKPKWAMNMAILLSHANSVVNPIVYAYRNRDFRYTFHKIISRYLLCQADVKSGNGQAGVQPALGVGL
As to the kind of experiment: Displacement of [3H]DPCPX from Adenosine A2b receptor expressed in HEK-293 cells; range 432-469.

Test [8] has as its target T2, Adenosine receptor A2a. As to the kind of experiment: Displacement of [3H]-SCH- 58261 from human adenosine A2A receptor expressed in CHO cells; range 70-130. The test is classed as cell-based. The method, boiled down:
as §1

Test [9] deals with T3, Adenosine receptor A3. The test is described as follows: Displacement of [3H]MRE3008-F20 from human adenosine A3 receptor expressed in CHO cells; range 0.52-0.68. The format is cell-based.
In test [10] the target is T5, Adenosine receptor A2b. The test is described as follows: Displacement of [3H]DPCPX from Adenosine A2b receptor expressed in […]; range 56-89. The format is cell-based.
In test [11] the target is T1, Adenosine receptor A1. The test is described as follows: Displacement of [3H]-DPCPX from human adenosine A1 receptor expressed in CHO cells; range 213-281. The test is classed as cell-based.
For test [12], the target named is T3, Adenosine receptor A3. As to the kind of experiment: Inhibition of cAMP accumulation in CHO cells expressing human adenosine A3 receptor; range 3.0-6.9. The format is functional, cell-based.
In test [13] the target is T4, Adenosine receptor A3 (Homo sapiens). Conditions: CHO, 1 uM. The source holds these as a separate data set.
Test [14] addresses T2, Adenosine receptor A2a. As to the kind of experiment: Displacement of [3H]-SCH- 58261 from human adenosine A2A receptor expressed in CHO cells; range 17-24. The test is classed as cell-based. In outline:
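CHO membranes expressing human A2A receptor (50 μg protein) in 50 mM Tris HCl, 10 mM MgCl2, pH 7.4, competed against [3H]SCH 58261. At least 6–8 test concentrations were used, with 60 min incubation at 25 °C. Nonspecific binding defined by 50 μM NECA; n=3-6.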

The target of test [15] is T1, Adenosine receptor A1. As to the kind of experiment: Displacement of [3H]DPCPX from human adenosine A1 receptor expressed in CHO cells; range 123-160. The format is cell-based.
The target in test [16] is T4, Adenosine receptor A3 (Homo sapiens). The test is described as follows: Percentage of blockade by 1 uM of the inhibition by 100 nM IB-MECA-inhibited cAMP accumulation in CHO cells expressing human adenosine A3 receptor. The format is functional, cell-based. In outline: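 CHO cells stably expressing human A3 receptor; membranes in 50 mM Tris HCl, 10 mM MgCl2, 1 mM EDTA pH 7.4 with 5 μM GTP, 0.5 mM […] and 2.0 IU/mL adenosine deaminase. Preincubated 10 min at 37 °C, then IB-MECA (100 nM) and/or antagonist with 1 mM ATP and 10 μM forskolin for 10 min. Boiled 2 min. cAMP read by [3H]cAMP competition with adrenal binding protein.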

Test [17] deals with T3, Adenosine receptor A3. The test is described as follows: biochemical.
In test [18] the target is T5, Adenosine receptor A2b. The test is described as follows: Displacement of [3H]DPCPX from Adenosine A2b receptor expressed in HEK-293 cells; range 44-58.
The target in test [19] is T3, Adenosine receptor A3. As to the kind of experiment: Displacement of [3H]MRE3008-F20 from human adenosine A3 receptor expressed in CHO cells; range 1061-1245. The test is classed as cell-based.
The target of test [20] is T2, Adenosine receptor A2a. As to the kind of experiment: Displacement of [3H]-SCH- 58261 from human adenosine A2A receptor expressed in CHO cells; range 36-55. The test is classed as cell-based. The method, boiled down:
as §1

Test [21] addresses T5, Adenosine receptor A2b. The test is described as follows: Displacement of [3H]DPCPX from Adenosine A2b receptor expressed in CHO cells; range 343-468. The test is classed as cell-based. Conditions: in the assay text read “HEK-293 cells” for “CHO cells”. The method, boiled down:
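Human recombinant A2B receptor was expressed in HEK-293 cell membranes (20 μg protein). Incubated with 40 nM [3H]DPCPX in 50 mM Tris HCl, 10 mM MgCl2, 1 mM EDTA, 0.1 mM benzamidine, pH 7.4, with 2 IU/mL adenosine deaminase, at least 6–8 test concentrations, 60 min, 25 °C. Nonspecific binding was taken with 100 μM NECA; n=3-6.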

The target of test [22] is T1, Adenosine receptor A1. The test is described as follows: Displacement of [3H]DPCPX from human adenosine A1 receptor expressed in CHO cells; range 134-229. The test is classed as cell-based.
Test [23] addresses T5, Adenosine receptor A2b. The test is described as follows: Displacement of [3H]DPCPX from Adenosine A2b receptor expressed in […]; range 226-301. The format is cell-based.
The target in test [24] is T2, Adenosine receptor A2a. As to the kind of experiment: Displacement of [3H]-SCH- 58261 from human adenosine A2A receptor expressed in CHO cells; range 1220-1590. The format is cell-based.
In test [25] the target is T1, Adenosine receptor A1. The test is described as follows: Displacement of [3H]DPCPX from human adenosine A1 receptor expressed in CHO cells; range 928-1297. The test is classed as cell-based.
In test [26] the target is T3, Adenosine receptor A3. The test is described as follows: Inhibition of cAMP accumulation in CHO cells expressing human adenosine A3 receptor; range 1.7-4.2. The test is classed as functional, cell-based.
Test [27] deals with T4, Adenosine receptor A3 (Homo sapiens). The note with it: CHO, 1 uM. The source holds these as a separate data set.
In test [28] the target is T3, Adenosine receptor A3. The test is described as follows: biochemical. This is another data set of the same source.

This is an account of results in ChEMBL document CHEMBL1133118 (J Med Chem, 2000).

T2 sequence (P29274 whole entry): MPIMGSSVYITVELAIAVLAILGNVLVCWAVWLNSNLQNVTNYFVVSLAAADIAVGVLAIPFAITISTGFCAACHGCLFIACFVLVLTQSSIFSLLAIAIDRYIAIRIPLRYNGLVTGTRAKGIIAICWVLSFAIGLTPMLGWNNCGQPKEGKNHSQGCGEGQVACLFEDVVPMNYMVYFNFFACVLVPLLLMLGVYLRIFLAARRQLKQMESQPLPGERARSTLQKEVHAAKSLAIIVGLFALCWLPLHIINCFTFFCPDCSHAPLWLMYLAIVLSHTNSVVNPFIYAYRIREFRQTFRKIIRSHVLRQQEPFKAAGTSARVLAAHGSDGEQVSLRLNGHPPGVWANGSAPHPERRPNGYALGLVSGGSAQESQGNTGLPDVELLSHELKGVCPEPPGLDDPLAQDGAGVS

Regarding `CC(C)(C)n1cc2c(nc(NC(=O)Nc3cccc(Cl)c3)n3nc(-c4ccco4)nc23)n1`, the Ki on Adenosine receptor A1 [1] was found to be 1020 nM; at Adenosine receptor A2a [2] it was 796 nM; at Adenosine receptor A3 [3], 2.78 nM; on Adenosine receptor A2b [7], 450 nM. Also, the Ratio in test [4] turned out to be 365; in test [5] it was 162. In addition, the inhibition in test [6] is 70%.

For the compound `CCCCn1cc2c(nc(NC(=O)Nc3cccc(Cl)c3)n3nc(-c4ccco4)nc23)n1`, the Ki stood at 95 nM at Adenosine receptor A2a [8], 0.6 nM at Adenosine receptor A3 [9], 70 nM on Adenosine receptor A2b [10] and 245 nM on Adenosine receptor A1 [11]. Also, the concentration for half-maximal inhibition (IC50) on Adenosine receptor A3 [12] came to 4.5 nM. Moreover, the Ratio in test [4] came out at 408; in test [5] it was 116. Further, the inhibition in [13] is 85%.

As for `Nc1nc2n[nH]cc2c2nc(-c3ccco3)nn12`, the Ki at Adenosine receptor A2a [14] turned out to be 20 nM; on Adenosine receptor A1 [15], 140 nM; on Adenosine receptor A3 [17], 348 nM; at Adenosine receptor A2b [18], 51 nM. The results for the Ratio in test [4] and in test [5] were 0.4 and 0.15, respectively. Besides, the inhibition in [16] turned out to be 24%.

Take `CC(C)(C)n1cc2c(nc(N)n3nc(-c4ccco4)nc23)n1`: the Ki at Adenosine receptor A3 [19] worked out at 1150 nM; at Adenosine receptor A2a [20], 45 nM; on Adenosine receptor A2b [21], 400 nM; on Adenosine receptor A1 [22] it was 175 nM. The Ratio turned out to be 0.15 in test [4] and 0.35 in test [5]. For the same compound, the inhibition in test [16] turned out to be 9%.

Consider `COc1ccc(NC(=O)Nc2nc3nn(C)cc3c3nc(-c4ccco4)nn23)cc1`, for which the Ki at Adenosine receptor A2b [23] stood at 261 nM; at Adenosine receptor A2a [24], 1390 nM; at Adenosine receptor A1 [25], 1100 nM; on Adenosine receptor A3 [28], 0.2 nM. On Adenosine receptor A3 [26], the IC50 stood at 2.7 nM. Also, the values for the Ratio in [4] and in [5] were 5480 and 1300, respectively. The inhibition in test [27] was found to be 94%.
